EBV gp42 inh: inhibitors of Epstein-Barr virus glycoprotein 42. Fluorescence polarization binding assay, mP read-out. inhibition, % (tested at 21.74 µM). 0.42% of 220,000 active. AID 1085; in the data active = inhibition above about 50%
Target sequence (Q1HVG2 whole entry, looked up): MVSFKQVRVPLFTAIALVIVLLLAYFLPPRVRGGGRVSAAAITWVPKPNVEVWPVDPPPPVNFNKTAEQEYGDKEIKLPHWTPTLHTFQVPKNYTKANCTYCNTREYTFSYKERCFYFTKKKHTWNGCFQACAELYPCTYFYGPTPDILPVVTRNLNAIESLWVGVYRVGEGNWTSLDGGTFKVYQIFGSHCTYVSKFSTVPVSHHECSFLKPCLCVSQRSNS
ZTA DNA inh: blocks Epstein-Barr virus ZTA, an EBNA-1 counter-screen; ZTA-DNA binding, fluorescence polarization; inhibition, % at 11 µM; 0.15% of 320,000 active; in the data active = inhibition above about 33%
Target sequence (P03206 whole entry, looked up): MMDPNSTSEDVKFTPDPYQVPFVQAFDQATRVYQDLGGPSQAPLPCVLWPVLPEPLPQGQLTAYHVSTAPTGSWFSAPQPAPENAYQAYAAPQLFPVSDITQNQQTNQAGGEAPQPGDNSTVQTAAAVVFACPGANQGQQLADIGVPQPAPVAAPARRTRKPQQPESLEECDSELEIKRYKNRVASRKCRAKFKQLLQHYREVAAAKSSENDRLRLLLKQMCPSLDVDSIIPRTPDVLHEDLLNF
EBNA-1 inhibitor: blocks EBNA-1 binding to DNA; EBNA-1 DNA binding, fluorescence polarization; inhibition, % at 14.8 µM; 0.34% of 300,000 active; in the data active = inhibition above about 28%
MEX-5 binding: C. elegans MEX-5 TCR-2 RNA binding activity | Q9XUB2 | MEX-5/FITC-TCR2 RNA binding, fluorescence polarization; active compounds read low | activity score (negative = inhibition of binding), % at 10 µM | 0.38% of 300,000 active | AID 1832;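 active = inhibition past about -25% in most replicates, and total fluorescence under double the plate's negative control median, limit read from the data; inconclusive = replicates evenly split on the limit, or fluorescence at least double controls; inactive = too little inhibition in most replicates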
NS3 helicase inh: blocks Hepatitis C virus NS3 helicase unwinding | 0.56% of 290,000 active | NS3 helicase DNA unwinding, Cy5 molecular beacon fluorescence | inhibition, % at 10.9 µM;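 active = inhibition above the mean of all tested compounds plus 3 SD, set per campaign, cut at about 35% in these data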
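Compound dosing – single dose, 10.9 µM nominal final, DMSO 0.8% final · System – NS3 helicase fragment of HCV · Buffer or medium – MOPS pH 6.5, MgCl2, DTT, Tween20, BSA · Signal – Cy5 beacon fluorescence read at start and 1 h · Also added – annealed dual-labelled DNA beacon duplex, ATP-started · Schedule – 1 h at 25 °C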
HCV core dimer: HCV core protein dimerization inhibition. inhibition, % at 5 µM. TR-FRET GST/Flag-core106 dimerization, 1536-well. 0.33% of 300,000 active;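 active = inhibition above the mean of all tested compounds plus 3 SD, set per screening campaign, cut at about 45% in these data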
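Assay system: Tagged HCV core106 pair (GST and Flag) | Buffer or medium: KF-containing HEPES buffer, pH 7.45, DTT, CHAPS, BSA | Also added: Eu donor and XL665 acceptor anti-tag antibodies | Dosing: One concentration, 5 µM, in 0.5% DMSO | Timing: 4 h at 22.5 °C | Technique: TR-FRET 671 and 617 nm emission | Repeats: Singlicate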
Of the large screens only hits and unclear results are named; the others gave an inactive call. Rows were chosen to be rich in hits. Some 1.7% of all compounds tested hit in one or more screens of this group.

N#Cc1c(N)nc2c(c1-c1ccc3c(c1)OCO3)CCc1ccccc1-2	none
COc1ccc(-n2nc(C(=O)NCC(=O)N3CCN(c4ccccc4)CC3)c3ccccc3c2=O)cc1OC	none (no result: EBV gp42 inh)
O=S(=O)([N-]c1nc2ccccc2nc1-[n+]1ccc(CCCc2ccccc2)cc1)c1cccs1	MEX-5 binding -28.9
CC1=C(C(=O)Nc2ccccc2)C(c2ccc(C)o2)n2c(s/c(=C/c3ccccc3)c2=O)=N1 (stereo unspecified)	none
Oc1ccc(-c2cn3c(n2)SCC3)cc1	none
O=c1oc(/C=C/c2ccccc2)nc2sc3c(c12)CCC3	none
CC(=O)n1cc(CO)c2ccccc21	none (no result: EBV gp42 inh)
Cn1cccc1C(=O)NNC(=O)COc1ccccc1Cl	none (no result: EBV gp42 inh, EBNA-1 inhibitor, MEX-5 binding, NS3 helicase inh, HCV core dimer)
c1ccc(-n2ncc3c2ncn2nc(-c4ccco4)nc32)cc1	HCV core dimer 52
C/C(N)=C(/C#N)C(=O)CSc1ncnc2ccccc12	MEX-5 binding -39
COc1ccc(NC(=O)c2sc3nc(-c4cccnc4)ccc3c2N)cc1	EBV gp42 inh 84, MEX-5 binding -55
COc1ccccc1N1C(=O)S/C(=C\c2ccc(C)s2)C1=O	MEX-5 binding -32 (no result: EBV gp42 inh)
Cc1ccc(/C=C/C(=O)O)cc1S(=O)(=O)N1CCCCC1	MEX-5 binding -30
CCn1c2ccccc2c2cc(NC(=O)Cc3ccc(S(=O)(=O)N4CCOCC4)s3)ccc21	HCV core dimer 60
Brc1cc(Br)c2nc(-c3cccs3)ccc2c1	HCV core dimer 48
COc1ccc2nc(C)cc(N3CCOCC3)c2c1	EBV gp42 inh 84
Cc1ccc(N2C(=O)C3CC(c4ccccc4)=C4C5C=CC(C6C(=O)N(c7ccc(C)cc7C)C(=O)C56)C4C3C2=O)c(C)c1 (stereo unspecified)	HCV core dimer 52.3
COc1ccc(-n2c(-c3ccc(Br)cc3)c[n+]3c2SC(C)C3)cc1 (stereo unspecified)	none
COCCN(Cc1cc2cc3c(cc2nc1Cl)OCO3)C(=O)c1ccc(C)cc1	none
COc1ccc2nc(C)cc(N3CCN(c4ccccc4)CC3)c2c1	none (no result: EBV gp42 inh)
Cc1ccc(-n2c(C)cc(/C=N/NC(=O)Cn3c4ccccc4c(=O)c4ccccc43)c2C)cc1	HCV core dimer 68
Cc1ccc(N2C(=O)C3CC(c4ccccc4)=C4C5C=CC(C6C(=O)N(c7ccc(C)cc7)C(=O)C56)C4C3C2=O)cc1 (stereo unspecified)	none
Cc1n[nH]c(=O)nc1N/N=C/c1ccc(O)c([N+](=O)[O-])c1	MEX-5 binding -28
O=S(=O)(c1cccc(-c2csc(-c3cccnc3)n2)c1)N1CCOCC1	MEX-5 binding -27
COC(=O)c1sccc1NC(=O)Nc1ccc(C(C)=O)cc1	none (no result: EBV gp42 inh, ZTA DNA inh, EBNA-1 inhibitor, MEX-5 binding, HCV core dimer)
Cc1ccc(-c2nc3ccccc3o2)cc1NC(=S)NC(=O)/C=C/c1ccco1	HCV core dimer 56
Cc1noc(/C=C/N(C)C)c1S(=O)(=O)N1CCC(C(=O)O)CC1	MEX-5 binding -30.4
CCC1Cc2c(nc(N)c3c(N)nc(N4CCOCC4)c(C#N)c23)O1 (stereo unspecified)	none
O=C(COc1ccc2c(-c3ccccc3)cc(=O)oc2c1)Nc1ccc(CCO)cc1	none (no result: EBV gp42 inh)
CCOC(=O)c1sc(NC(=S)NC(=O)C2CCCC2)cc1C	HCV core dimer 46
CCCCN(C)C(=O)c1cccc(OC2CCN(CC(C)(C)C)CC2)c1	MEX-5 binding -31.3 (no result: EBV gp42 inh)
Cc1cccc(-n2cnc3c(c2=O)c2nc4ccccc4nc2n3Cc2ccco2)c1	HCV core dimer 59.9 (no result: EBV gp42 inh, NS3 helicase inh)
COc1ccccc1NC(=S)NC1CCCC1	none (no result: EBV gp42 inh, NS3 helicase inh)
COc1ccc(C(=O)c2sc3nc(-c4ccc(OC)cc4)ccc3c2N)cc1	none
Cc1nc2ccc([N+](=O)[O-])cc2c(=O)n1Cc1ccccc1Br	none (no result: EBV gp42 inh)
CCOC(=O)[C@H]1[C@H]2COc3ccc(C)cc3[C@@H]2N2C(=O)c3cc(F)ccc3NC(=O)[C@@]12C	none (no result: EBV gp42 inh, MEX-5 binding, NS3 helicase inh)
COc1ccc2c(c1OC)C(=O)OC2C1c2c(cc3c(c2OC)OCO3)CCN1C (stereo unspecified)	none

Screening data: PubChem, several laboratories
